According to ChEMBL document CHEMBL3232831, “Synthetic indole and melatonin derivatives exhibit antimalarial activity on the cell cycle of the human malaria parasite Plasmodium falciparum” (Eur J Med Chem, 2014):
pIC50: −log10 of the molar value.

Experiments:
Plasmodium falciparum [1] = assay: Antiplasmodial activity against Plasmodium falciparum 3D7 infected in erythrocytes assessed as parasitemia level at 500 nM after 48 hrs by YOYO-1 staining-based flow cytometry relative to control; format: functional
Procedure, shortened: (§1)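 P. falciparum 3D7 in O+ human erythrocytes, RPMI-1640 with 10% O+ human serum, 92% N2/5% CO2/3% O2. Infected cells exposed 48 h at a single concentration. Then fixed in 2% paraformaldehyde/PBS for 24 h, permeabilized with 0.1% Triton X-100 and stained with 5 nM YOYO-1 for 30 min at 37 °C. Read on 10⁵ cells by flow cytometry. Parasitemia expressed versus solvent control; ≥3 independent experiments, one-way ANOVA with Dunnett's test.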

Plasmodium falciparum [2] = assay: Antiplasmodial activity against ring stage synchronized Plasmodium falciparum 3D7 infected in erythrocytes assessed as parasitemia level after 48 hrs by flow cytometry relative to control; format: functional, organism-based; settings: 3D7, 48 h
Procedure, shortened: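 3D7 culture was synchronized (Lambros) and infected erythrocytes were dosed at ring stage with 10 concentrations from 5 nM to 100 μM for 48 h. Parasitemia was read by YOYO-1 flow cytometry as in the single-dose assay. IC50 was obtained from sigmoid dose–response fits; ≥3 independent experiments.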

Plasmodium falciparum [3] = assay: Antiplasmodial activity against asynchronous culture of Plasmodium falciparum 3D7 infected in erythrocytes assessed as reduction of melatonin-induced increase in parasitemia level at 500 nM after 48 hrs by YOYO-1 staining-based flow cytometry (reference value: 23.5 +/- 6.8 %); format: functional; design: scale not given: the % may be the effect or the level left
Plasmodium falciparum [4] = assay: Antiplasmodial activity against Plasmodium falciparum 3D7 infected in erythrocytes assessed as parasitemia level at 100 nM after 48 hrs by YOYO-1 staining-based flow cytometry relative to control; format: functional; procedure, shortened: as §1

| SMILES | Activity (Plasmodium falciparum [1]) [%] | pIC50 (Plasmodium falciparum [2]) | Activity (Plasmodium falciparum [3]) [%] | Activity (Plasmodium falciparum [4]) [%] |
| --- | --- | --- | --- | --- |
| CCCC(=O)NCCc1c[nH]c2ccc(OC)cc12 | 8 | 4.72 | 8.8 |  |
| CCCCCC(=O)NCCc1c[nH]c2ccccc12 | 6 |  | 6.9 |  |
| COC(=O)NCCc1c[nH]c2ccccc12 | 11.7 |  | 10.9 |  |
| CCCCCC(=O)NCCc1c[nH]c2ccc(OC)cc12 | 7.8 | 4.72 | 8.6 |  |
| COc1ccc2[nH]cc(CCNC(=O)c3ccccc3)c2c1 | 10.8 | 5.53 | 9.1 |  |
| COC(=O)NCCc1c[nH]c2ccc(OC)cc12 | 10 |  | 14.5 |  |
| CCCC(=O)NCCc1c[nH]c2ccccc12 | 9.2 |  | 11 |  |
| COc1ccc2[nH]cc(CCN)c2c1 [5-METHOXYTRYPTAMINE] | 19.7 |  | 14.1 |  |
| C[C@H]1Cc2c([nH]c3cc(Cl)c(F)cc23)[C@@]2(N1)C(=O)Nc1ccc(Cl)cc12 [CIPARGAMIN] |  | 8.00 |  |  |
| COc1ccc2[nH]cc(CCNC(C)=O)c2c1 [MELATONIN] |  |  | 23.5 | 21.9 |
| CC(=O)NCCc1c[nH]c2ccccc12 [NB-ACETYLTRYPTAMINE] | 12.9 |  | 11.3 |  |
